Laboratory results published in ChEMBL document CHEMBL1127380, “(4-[18F]fluoro-3-iodobenzyl)guanidine, a potential MIBG analogue for positron emission tomography” (J Med Chem, 1994).

Legend:
Mus musculus [1] = species: Mus musculus; experiment: Tissue distribution expressed as percentage injected dose per gram of tissue in normal mice heart after 4 hour; format: ADME, organism-based; conditions: in vivo
Method in brief: (§1)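 Normal BALB/c mice, 26–29 g, given 4 μCi of the nca 18F tracer via tail vein. Groups killed with halothane at 1, 2 or 4 h post-injection. Tissues washed in saline, blot-dried, weighed and γ-counted for ¹⁸F. Values are mean ± SD as % ID/g; n = 10 at 1 and 2 h, n = 5 at 4 h.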

Mus musculus [2] = species: Mus musculus; experiment: tissue distribution expressed as percentage injected dose per gram of tissue in normal mice heart after 1 hour; format: ADME, organism-based; conditions: in vivo
Mus musculus [3] = species: Mus musculus; experiment: Tissue distribution expressed as percentage injected dose per gram of tissue in normal mice adrenals after 1 hour; format: ADME, organism-based, Adrenal gland; conditions: in vivo; method in brief: as §1
Mus musculus [4] = species: Mus musculus; experiment: Tissue distribution expressed as percentage injected dose per gram of tissue in normal mice adrenals after 4 hour; format: ADME, organism-based, Adrenal gland; conditions: in vivo; method in brief: as §1
Mus musculus [5] = species: Mus musculus; experiment: Tissue distribution expressed as percentage injected dose per gram of tissue in normal mice small intestine after 1 hour; format: ADME, organism-based; conditions: in vivo; method in brief: as §1
Mus musculus [6] = species: Mus musculus; experiment: Tissue distribution expressed as percentage injected dose per gram of tissue in normal mice bone after 2 hour; format: ADME, organism-based, Bone element; conditions: in vivo; method in brief: as §1
Mus musculus [7] = species: Mus musculus; experiment: Tissue distribution expressed as percentage injected dose per gram of tissue in normal mice kidney after 1 hour; format: ADME, organism-based; conditions: in vivo; method in brief: as §1
Mus musculus [8] = species: Mus musculus; experiment: Tissue distribution expressed as percentage injected dose per gram of tissue in normal mice stomach after 4 hour; format: ADME, organism-based; conditions: in vivo; method in brief: as §1
Mus musculus [9] = species: Mus musculus; experiment: Tissue distribution expressed as percentage injected dose per gram of tissue in normal mice lungs after 4 hour; format: ADME, organism-based, Lung; conditions: in vivo; method in brief: as §1
Mus musculus [10] = species: Mus musculus; experiment: Tissue distribution expressed as percentage injected dose per gram of tissue in normal mice adrenals after 2 hour; format: ADME, organism-based, Adrenal gland; conditions: in vivo; method in brief: as §1
Mus musculus [11] = species: Mus musculus; experiment: Tissue distribution expressed as percentage injected dose per gram of tissue in normal mice liver after 4 hour; format: ADME, organism-based; conditions: in vivo; method in brief: as §1
Mus musculus [12] = species: Mus musculus; experiment: Tissue distribution expressed as percentage injected dose per gram of tissue in normal mice kidney after 2 hour; format: ADME, organism-based; conditions: in vivo; method in brief: as §1
SK-N-SH = experiment: The compound was tested for the concentration of inhibition by unlabelled analogues to SK-N-SH human neuroblastoma cells; format: functional, cell-based
Method in brief: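 SK-N-SH neuroblastoma cells, 4 × 10⁵/well, with about 1 μCi 18F-labelled tracer or 0.1 μCi nca [¹²⁵I]MIBG plus graded concentrations of unlabelled benzylguanidines, in triplicate; 2 h at 37 °C. Nonspecific binding: 1 μM desipramine preincubation, 30 min. Cells washed twice in PBS, lysed in 0.5 N NaOH, γ-counted. Specific binding as % of control plotted against inhibitor concentration.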

Mus musculus [13] = species: Mus musculus; experiment: Tissue distribution expressed as percentage injected dose per gram of tissue in normal mice spleen after 2 hour; format: ADME, organism-based; conditions: in vivo; method in brief: as §1
Mus musculus [14] = species: Mus musculus; experiment: Tissue distribution expressed as percentage injected dose per gram of tissue in normal mice stomach after 1 hour; format: ADME, organism-based; conditions: in vivo; method in brief: as §1
Mus musculus [15] = species: Mus musculus; experiment: Tissue distribution expressed as percentage injected dose per gram of tissue in normal mice liver after 2 hour; format: ADME, organism-based; conditions: in vivo; method in brief: as §1
Mus musculus [16] = species: Mus musculus; experiment: Tissue distribution expressed as percentage injected dose per gram of tissue in normal mice muscle after 2 hour; format: ADME, organism-based; conditions: in vivo; method in brief: as §1
Mus musculus [17] = species: Mus musculus; experiment: Tissue distribution expressed as percentage injected dose per gram of tissue in normal mice kidney after 4 hour; format: ADME, organism-based; conditions: in vivo; method in brief: as §1
Mus musculus [18] = species: Mus musculus; experiment: Tissue distribution expressed as percentage injected dose per gram of tissue in normal mice bone after 4 hour; format: ADME, organism-based, Bone element; conditions: in vivo; method in brief: as §1
Mus musculus [19] = species: Mus musculus; experiment: Tissue distribution expressed as percentage injected dose per gram of tissue in normal mice lungs after 1 hour; format: ADME, organism-based, Lung; conditions: in vivo; method in brief: as §1
Mus musculus [20] = species: Mus musculus; experiment: Tissue distribution expressed as percentage injected dose per gram of tissue in normal mice large intestine after 2 hour; format: ADME, organism-based; conditions: in vivo; method in brief: as §1
Mus musculus [21] = species: Mus musculus; experiment: Tissue distribution expressed as percentage injected dose per gram of tissue in normal mice spleen after 1 hour; format: ADME, organism-based; conditions: in vivo; method in brief: as §1
Mus musculus [22] = species: Mus musculus; experiment: Tissue distribution expressed as percentage injected dose per gram of tissue in normal mice brain after 2 hour; format: ADME, organism-based; conditions: in vivo; method in brief: as §1
Mus musculus [23] = species: Mus musculus; experiment: Tissue distribution expressed as percentage injected dose per gram of tissue in normal mice small intestine after 2 hour; format: ADME, organism-based; conditions: in vivo; method in brief: as §1
Mus musculus [24] = species: Mus musculus; experiment: Tissue distribution expressed as percentage injected dose per gram of tissue in normal mice liver after 1 hour; format: ADME, organism-based; conditions: in vivo; method in brief: as §1
Mus musculus [25] = species: Mus musculus; experiment: Tissue distribution expressed as percentage injected dose per gram of tissue in normal mice thyroid after 4 hour; format: ADME, organism-based, Thyroid gland; conditions: in vivo; method in brief: as §1
Mus musculus [26] = species: Mus musculus; experiment: Tissue distribution expressed as percentage injected dose per gram of tissue in normal mice blood after 4 hour; format: ADME, organism-based; conditions: in vivo; method in brief: as §1
Mus musculus [27] = species: Mus musculus; experiment: Tissue distribution expressed as percentage injected dose per gram of tissue in normal mice brain after 4 hour; format: ADME, organism-based; conditions: in vivo; method in brief: as §1
Mus musculus [28] = species: Mus musculus; experiment: Tissue distribution expressed as percentage injected dose per gram of tissue in normal mice large intestine after 4 hour; format: ADME, organism-based; conditions: in vivo; method in brief: as §1
Mus musculus [29] = species: Mus musculus; experiment: Tissue distribution expressed as percentage injected dose per gram of tissue in normal mice thyroid after 1 hour; format: ADME, organism-based, Thyroid gland; conditions: in vivo; method in brief: as §1
Mus musculus [30] = species: Mus musculus; experiment: Tissue distribution expressed as percentage injected dose per gram of tissue in normal mice brain after 1 hour; format: ADME, organism-based; conditions: in vivo; method in brief: as §1
Mus musculus [31] = species: Mus musculus; experiment: Tissue distribution expressed as percentage injected dose per gram of tissue in normal mice small intestine after 4 hour; format: ADME, organism-based; conditions: in vivo; method in brief: as §1
Mus musculus [32] = species: Mus musculus; experiment: Tissue distribution expressed as percentage injected dose per gram of tissue in normal mice blood after 1 hour; format: ADME, organism-based; conditions: in vivo; method in brief: as §1
Mus musculus [33] = species: Mus musculus; experiment: Tissue distribution expressed as percentage injected dose per gram of tissue in normal mice spleen after 4 hour; format: ADME, organism-based; conditions: in vivo; method in brief: as §1
Mus musculus [34] = species: Mus musculus; experiment: Tissue distribution expressed as percentage injected dose per gram of tissue in normal mice blood after 2 hour; format: ADME, organism-based; conditions: in vivo; method in brief: as §1
Mus musculus [35] = species: Mus musculus; experiment: Tissue distribution expressed as percentage injected dose per gram of tissue in normal mice thyroid after 2 hour; format: ADME, organism-based, Thyroid gland; conditions: in vivo; method in brief: as §1
Mus musculus [36] = species: Mus musculus; experiment: Tissue distribution expressed as percentage injected dose per gram of tissue in normal mice stomach after 2 hour; format: ADME, organism-based; conditions: in vivo; method in brief: as §1
Mus musculus [37] = species: Mus musculus; experiment: Tissue distribution expressed as percentage injected dose per gram of tissue in normal mice bone after 1 hour; format: ADME, organism-based, Bone element; conditions: in vivo; method in brief: as §1
Mus musculus [38] = species: Mus musculus; experiment: Tissue distribution expressed as percentage injected dose per gram of tissue in normal mice heart after 1 hour; format: ADME, organism-based; conditions: in vivo; method in brief: as §1
Mus musculus [39] = species: Mus musculus; experiment: Tissue distribution expressed as percentage injected dose per gram of tissue in normal mice lungs after 2 hour; format: ADME, organism-based, Lung; conditions: in vivo; method in brief: as §1
Mus musculus [40] = species: Mus musculus; experiment: Tissue distribution expressed as percentage injected dose per gram of tissue in normal mice large intestine after 1 hour; format: ADME, organism-based; conditions: in vivo; method in brief: as §1
Mus musculus [41] = species: Mus musculus; experiment: Tissue distribution expressed as percentage injected dose per gram of tissue in normal mice muscle after 4 hour; format: ADME, organism-based; conditions: in vivo; method in brief: as §1
Mus musculus [42] = species: Mus musculus; experiment: Tissue distribution expressed as percentage injected dose per gram of tissue in normal mice muscle after 1 hour; format: ADME, organism-based; conditions: in vivo; method in brief: as §1
Mus musculus [43] = species: Mus musculus; experiment: Tissue distribution expressed as percentage injected dose per gram of tissue in normal mice heart after 2 hour; format: ADME, organism-based; conditions: in vivo; method in brief: as §1

With `N=C(N)NCc1ccc(F)cc1` the ID/g (Mus musculus [1]) was 5.9%, the ID/g (Mus musculus [2]) was 9.7% and the ID/g (Mus musculus [3]) was 15.3%. For the same molecule, the ID/g (Mus musculus [4]) was 20.3%.
`N=C(N)NCc1ccc(F)c(I)c1` gave an ID/g (Mus musculus [5]) of 5.5%, an ID/g (Mus musculus [6]) of 0.9% and an ID/g (Mus musculus [7]) of 2.6%. It also gave an ID/g (Mus musculus [8]) of 1.9%, an ID/g (Mus musculus [9]) of 4% and an ID/g (Mus musculus [10]) of 19.2%. For the same molecule, the ID/g (Mus musculus [11]) was 6.8%, the ID/g (Mus musculus [12]) was 2.3% and the IC50 (SK-N-SH; Homo sapiens, SK-N-SH) was 200 nM. For the same molecule, the IC50 (SK-N-SH; sk-n-sh) was 200 nM, the ID/g (Mus musculus [13]) was 3.7% and the ID/g (Mus musculus [14]) was 3%. For the same molecule, the ID/g (Mus musculus [15]) was 9.2%, the ID/g (Mus musculus [16]) was 1.7% and the ID/g (Mus musculus [17]) was 1.9%. It also gave an ID/g (Mus musculus [18]) of 0.7%, an ID/g (Mus musculus [19]) of 9.7% and an ID/g (Mus musculus [20]) of 4.5%. It also gave an ID/g (Mus musculus [1]) of 18.3%, an ID/g (Mus musculus [21]) of 3.8% and an ID/g (Mus musculus [22]) of 0.1%. For the same molecule, the ID/g (Mus musculus [23]) was 4.3%, the ID/g (Mus musculus [24]) was 10.5% and the ID/g (Mus musculus [25]) was 1.5%. It also gave an ID/g (Mus musculus [26]) of 0.4%, an ID/g (Mus musculus [27]) of 0.2% and an ID/g (Mus musculus [28]) of 3.8%. It also gave an ID/g (Mus musculus [29]) of 1.8%, an ID/g (Mus musculus [30]) of 0.1% and an ID/g (Mus musculus [31]) of 3%. For the same molecule, the ID/g (Mus musculus [3]) was 21.3%, the ID/g (Mus musculus [32]) was 0.9% and the ID/g (Mus musculus [33]) was 3.2%. For the same molecule, the ID/g (Mus musculus [34]) was 0.7%, the ID/g (Mus musculus [35]) was 1.9% and the ID/g (Mus musculus [36]) was 2.4%. It also gave an ID/g (Mus musculus [37]) of 1.1%, an ID/g (Mus musculus [38]) of 18.2% and an ID/g (Mus musculus [39]) of 5.5%. The ID/g (Mus musculus [40]) was 3.8%, the ID/g (Mus musculus [4]) was 19.7% and the ID/g (Mus musculus [41]) was 1.5%. For the same molecule, the ID/g (Mus musculus [42]) was 1.7% and the ID/g (Mus musculus [43]) was 19.5%.
`N=C(N)NCc1cccc(F)c1` [M-FLUOROBENZYLGUANIDINE] showed an ID/g (Mus musculus [1]) of 10.5%, an ID/g (Mus musculus [3]) of 13.9% and an ID/g (Mus musculus [38]) of 21%. For the same molecule, the ID/g (Mus musculus [4]) was 23.8%.
